In ChEMBL document CHEMBL5338759, “N-Phenyl-1-(phenylsulfonyl)-1H-1,2,4-triazol-3-amine as a New Class of HIV-1 Non-nucleoside Reverse Transcriptase Inhibitor” (J Med Chem, 2023):

Key:
[1] = tested on: Human immunodeficiency virus 1; assay: Antiviral activity against wild type HIV1 IIIB infected in human TZM-bl cells; assay type: functional, organism-based; details: Human immunodeficiency virus 1, IIIB
Method in brief: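 TZM-bl cells (2x10⁵/mL) infected with HIV-1 IIIB grown in H9 cells, with 15 µg/mL DEAE-dextran; serial dilutions from 10 mM DMSO stocks, DMSO held constant (0.005% or 0.05%); 37°C, 5% CO₂, 48 hr; cells lysed, luciferase RLU read.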

[2] = Selectivity ratio of IC50 for antiviral activity against wild type HIV1 IIIB infected in human TZM-bl cells to IC50 for antiviral activity against HIV1 harboring Y181C mutant infected in human TZM-bl cells; assay type: toxicity, cell-based; details: human immunodeficiency virus 1
Method in brief: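 TZM-bl cells (2x10⁵/mL) with 15 µg/mL DEAE-dextran were infected with HIV-1 IIIB, A17 (K103N/Y181C) IIIB variant, or NL4-3-based NNRTI-resistant mutants. Compound was present at 0.05–500 nM (DMSO held constant, 0.005% or 0.05%) for 48 hr at 37°C, 5% CO₂.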

[3] = Safety index, ratio of TC10 for neurotoxicity in mouse primary neurons assessed as loss of MAP-2 intensity to EC50 for antiviral activity against wild type HIV1 IIIB infected in human TZM-bl cells; assay type: toxicity, cell-based
Method in brief: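 Primary neuronal cultures from cortex/hippocampus of E16 CD1 mouse embryos (>95% neurons). Cells were then methanol:acetic acid-fixed and MAP-2 stained, and intensity was image-quantified. S-index = TC10/(100×EC50 vs HIV-1 IIIB in TZM-bl).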

[4] = Cmax in BALB/c mouse plasma at 250 mg/kg, IG measured at 0.5 to 24 hrs by HPLC-MS analysis; assay type: ADME, organism-based; parameters: time lower 0.5 hrs, dose 250 mg/kg, time upper 24 hrs, route ig; details: in vivo, po
Method in brief: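 Mice (~20 g; food withheld 1 h before and after dosing), single dose as 0.5 ml suspension in 1% CMC/0.05% Tween 80 by gavage. Three animals per time point (0.5–24 h). Heparinized plasma frozen at -20°C, quantified by UPLC-ESI(+)-QTOF-MS (EIC m/z 476.0691) against plasma-matrix standards. LLOQ 5 ng/ml, lower values set to 2.5 ng/ml. Noncompartmental analysis.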

[5] = Cmax in BALB/c mouse brain at 250 mg/kg, IG measured at 0.5 to 24 hrs by HPLC-MS analysis; assay type: ADME, organism-based; parameters: time 0.5-24 hrs, dose 250 mg/kg, route ig; details: po
Method in brief: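 Mice averaging 20 g (24 animals) were fasted 1 h before and 1 h after dosing. They received 250 mg/kg as 0.5 ml suspension in 1% CMC, 0.05% Tween 80 by intragastric intubation. Blood and brain were taken after decapitation at 0.5, 1, 2, 3, 5, 8 and 24 h (3 per time point). Plasma was frozen at -20°C and brain at -120 °C. Quantification was by UPLC-HRMS (ESI+, EIC m/z 476.0691) against plasma-matrix standards. Parameters were derived by noncompartmental analysis; LLOQ 5 ng/ml, with values below it set to 2.5.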

[6] = Acute toxicity in BALB/c mouse assessed as body weight gain at 2000 mg/kg, IG measured for 14 days; assay type: organism-based; details: in vivo, po, 336 h, time 14 day
Method in brief: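 Male Balb/C mice, 5–6 weeks old and 19–21 g, were deprived of food and water for 1.5–2 h. They were given a single intragastric 2000 mg/kg dose at 0.5 ml/20 g, prepared just before use. Controls received 0.5 ml of 1% starch gel intragastrically. There were 5 mice per group, observed for 14 days for condition and weight; weight was compared by Šídák's multiple comparisons test.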

[7] = Subacute toxicity in BALB/c mouse assessed as pathological change in lungs at 25 to 250 mg/kg, IG measured daily for 30 days by H and E staining based histological analysis; assay type: organism-based; details: in vivo, po, 720 h, dose 25-250 mg/kg, time 30 day
Method in brief: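 Male Balb/C mice (17 per group) received 25 or 250 mg/kg intragastrically in 1% starch gel once daily for 30 days, against starch gel controls. Internal organs were examined macroscopically after the study. Sections were paraffin-embedded and stained with hematoxylin and eosin.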

[8] = Subacute toxicity in BALB/c mouse assessed as reduction in […] level at 25 to 250 mg/kg, IG measured daily for 30 days; assay type: organism-based; details: in vivo, po, 720 h, dose 25-250 mg/kg, time 30 day
Method in brief: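 Dosing was daily intragastric 25 or 250 mg/kg in 1% starch gel (0.2 ml/20 g) for 30 days in male Balb/C mice, 17 per group, with starch gel controls. After the final dose, mice were fasted for 2 h with water available, then bled. Serum was clotted for 30 min at room temperature and centrifuged at 3500 rpm. Total protein, urea, creatinine, AST, ALT and alkaline phosphatase were assayed and compared by Mann-Whitney with Holm-Šídák, p < 0.05.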

[9] = Subacute toxicity in BALB/c mouse assessed as reduction in WBC count at 25 to 250 mg/kg, IG measured daily for 30 days; assay type: organism-based; details: in vivo, po, 720 h, dose 25-250 mg/kg, time 30 day
[10] = Subacute toxicity in BALB/c mouse assessed as effect on lung weight at 25 to 250 mg/kg, IG measured daily for 30 days; assay type: organism-based; details: in vivo, po, 720 h, dose 25-250 mg/kg, time 30 day
[11] = Subacute toxicity in BALB/c mouse assessed as effect on pancreas weight at 25 to 250 mg/kg, IG measured daily for 30 days; assay type: organism-based; details: in vivo, po, 720 h, dose 25-250 mg/kg, time 30 day

In the case of `N#C/C=C/c1ccc2c(S(=O)(=O)n3nc(Nc4ccc(C#N)c(Cl)c4)nc3N)cccc2c1`, the IC50 [1] is reported as 0.24 nM, the “Ratio IC50” value [2] is reported as 16 and the Ratio [3] is reported as “Not Active”. For the same compound, the Cmax [4] was 81.4 ng/mL, the Cmax [5] was 40.3 ng/100 mg and the Activity [6] was “Non-Toxic”. For the same compound, the Activity [7] was “Non-Toxic”, the Activity [8] was “Non-Toxic” and the Activity [9] was “Non-Toxic”. The Activity [10] was “Non-Toxic” and the Activity [11] was “Non-Toxic”.
